# Source: PubChem BioAssay (several laboratories)
# HNF4A DNA FP: change in binding of human HNF4A to DNA, primary screen, biochemical, fluorescence polarization, FITC-DNA | 1 h | 360,000 compounds, 0.3% hits | activity change, % at 10 µM; in the data active = activity change above about 30%, passing the limit was not always enough
# Rpn11 block: Rpn11 (PSMD14) deubiquitinase inhibitors, primary screen, biochemical, fluorescence polarization, uHTS; human 26S proteasome, Ub4-pepOG fluorescence polarization; 20S core pre-blocked with epoxomicin; AID 588493, 2011; 360,000 compounds, 0.59% hits; inhibition, % at 20 µM;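 active = inhibition at 20 µM, scaled to each plate's controls, above about 33%, limit read from the data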
# Target sequence (O00487 whole entry, looked up): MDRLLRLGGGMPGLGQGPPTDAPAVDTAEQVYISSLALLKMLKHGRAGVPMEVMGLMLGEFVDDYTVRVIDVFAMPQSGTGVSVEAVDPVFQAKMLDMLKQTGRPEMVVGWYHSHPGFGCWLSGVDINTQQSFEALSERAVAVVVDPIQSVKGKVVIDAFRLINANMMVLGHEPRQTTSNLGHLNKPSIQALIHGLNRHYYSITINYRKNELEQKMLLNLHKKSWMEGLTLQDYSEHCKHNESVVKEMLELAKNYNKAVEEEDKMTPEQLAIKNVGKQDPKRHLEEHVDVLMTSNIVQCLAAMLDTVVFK
# CSN inh: inhibitors of CSN-mediated cullin deneddylation, primary screen, biochemical, fluorescence polarization, uHTS; COP9 signalosome complex subunit 5 (Homo sapiens), Q92905; Purified CSN, SCF-Nedd8-OG deneddylation; inhibition, % at 12.5 µM; 360,000 compounds, 0.38% hits; AID 651999, 2013;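 active = pattern-corrected inhibition above about 35%, with an unprinted fluorescence ratio check between 0.5 and 1.5, limit read from the data, passing the limit was not always enough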
# Target sequence (Q92905 whole entry, looked up, one chain of several): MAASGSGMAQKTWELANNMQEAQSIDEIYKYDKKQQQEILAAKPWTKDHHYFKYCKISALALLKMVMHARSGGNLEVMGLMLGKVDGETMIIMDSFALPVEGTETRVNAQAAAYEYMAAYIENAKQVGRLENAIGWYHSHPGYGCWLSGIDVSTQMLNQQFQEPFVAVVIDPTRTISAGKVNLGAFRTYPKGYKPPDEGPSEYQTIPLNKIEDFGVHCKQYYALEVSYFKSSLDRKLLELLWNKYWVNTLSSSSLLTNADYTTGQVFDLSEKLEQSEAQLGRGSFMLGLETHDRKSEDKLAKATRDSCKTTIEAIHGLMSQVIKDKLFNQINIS
#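 test system = HEK293T-derived human Csn5 enzyme | amount = 0.24 nM Csn5 enzyme, final concentration | medium = Tris/NaCl/DTT buffer, pH 7.5 | schedule = 90 min reaction at room temperature | signal = FP | evaluation = inhibition of Csn5 cleavage, % | compound dosing = single dose of 12.5 µM compound with 0.25% DMSO | probe or stimulus = 10 nM SCFSkp2-Nedd8OG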
# NadD inh: inhibitors of S. aureus NadD, primary screen, biochemical, colorimetric, uHTS. Nicotinate-nucleotide adenylyltransferase NadD (Staphylococcus aureus N315). 360,000 compounds, 0.78% hits. inhibition, % at 20 µM. AID 602399, 2012. purified NadD enzyme, colorimetric absorbance read-out; in the data active = inhibition above about 26%
# TPT1 inh: Candida albicans TPT1 enzyme inhibitors, primary screen, biochemical, fluorescence polarization. inhibition, % at 5 µM. 300,000 compounds, 0.81% hits. recombinant caTPT1, FP RNA substrate dephosphorylation. tRNA 2'-phosphotransferase TPT1 (Candida albicans SC5314). AID 1962, 2009;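 active = inhibition above the mean of all tested compounds plus 3 SD, set per screening campaign, cut at about 24% in these data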
# PP1 inh: PP1-alpha phosphatase inhibitors, primary screen, counter-screen for PP5 inhibitor project, biochemical, fluorescence, OMFP substrate, single point. Serine/threonine-protein phosphatase PP1-alpha catalytic subunit (Homo sapiens), P62136. purified PP1alpha. inhibition, % at 6.7 µM. 320,000 compounds, 0.9% hits. AID 2235, 2010;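 active = inhibition above the mean inhibition of all tested compounds plus 3 SD, computed separately for each screening campaign, cut at about 15% in these data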
# NadD conf: inhibitors of S. aureus NadD, confirmation, biochemical, colorimetric, single concentration; AID 624309, 2012; inhibition, % at 20 µM; purified S. aureus NadD, colorimetric enzyme assay; 2,000 compounds, 13% hits; shares compounds with NadD inh; in the data active = inhibition mostly above about 42%, no sharp cut-off; inactive = mostly below about 42%
# Hits are given with their value; 0 = inactive; - = no result given; ! = not confirmed by another sample. The list is not random: actives were taken first. Their share in the collection is about 2.7%.
SMILES,HNF4A DNA FP,Rpn11 block,CSN inh,NadD inh,TPT1 inh,PP1 inh,NadD conf
COCCn1c(=NC(=O)c2ccc(S(=O)(=O)N3CCc4ccccc4C3)cc2)sc2cc(S(N)(=O)=O)ccc21,0,0,0,70.8,0,0,0
O=C1NC[C@H](Cc2ccc(O)cc2)N(C[C@@H]2CCCN2C[C@H](Cc2ccc(O)cc2)N2C[C@H](Cc3ccccc3)N(CC3CCCCCC3)C(=O)C2=O)C1=O,0,-,0,45,-,-,0
CNC(=O)C(=O)Nc1cc2c3c(c1)CCN3C(=O)CC2,0,0,0,0,0,0,-
Cc1cc(N2CCN(c3ccc(C(F)(F)F)cc3[N+](=O)[O-])CC2)c2ccccc2n1,0,0,0,0,0,0,-
CC(C)(NS(=O)(=O)OCC(Cl)(Cl)Cl)c1ccccc1,0,0,0,0,0,0,-
COc1ccc(CNC(=O)CN(C(=O)c2csnn2)c2cccc(C(C)=O)c2)cc1,0,0,0,0,0,0,-
Cc1ccc(-c2cc(-c3ccc4c(c3)OCO4)c(C#N)c(N)n2)o1,0,0,0,39,0,0,0
CC1(C)Cc2c(C#N)c(N3CCN(C(=O)c4ccccc4)CC3)nc(-c3ccco3)c2CS1,0,0,0,43.3,0,15.5,0
Cc1c(C(=O)N2CC3(CC(c4cccc(NC(=O)CC(c5ccccc5)c5ccccc5)c4)=NO3)C[C@@H]2C(N)=O)cc([N+](=O)[O-])cc1[N+](=O)[O-] (some centres undefined),0,0,0,29.7,0,16.0,48.2
O=C(Nc1cccc(S(=O)(=O)NC2=NCCCCC2)c1)c1cc(-c2ccco2)nc2ccccc12,0,41,0,46,0,17,59
O=C(NCc1ccco1)C12CN(Cc3ccccc3)CC1C(c1cccc([N+](=O)[O-])c1)=NO2 (centres undefined),0,0,0,36,0,0,0
CN(c1ccccc1)S(=O)(=O)c1ccc(Cl)c(C(=O)Nc2ccc(-c3nc4ccccc4[nH]3)cc2)c1,0,0,0,33.5,0,0,0
COc1ccc(-c2nc3ncccc3n2O)cc1,0,0,0,0,0,0,-
O=C(c1ccc(Cl)c(S(=O)(=O)Nc2ccccc2C(=O)N2CCc3ccccc3C2)c1)N1CCc2ccccc2C1,0,0,0,46.9,0,0,0
COc1ccc(C2=NS(=O)(=O)N(C)C(C(=O)NCc3ccc4c(c3)OCO4)=C2)cc1OC,0,0,0,0,0,0,-
COc1cc(C(=O)Nc2nc(-c3cc(C)ccc3C)c(C)s2)ccc1OCC(=O)Nc1ccc(F)cc1,0,0,0,32.8,0,0,0
Cc1cccn2c(=O)c3cc(S(=O)(=O)c4ccccc4)c(=N)n(Cc4ccc(F)cc4)c3nc12,0,0,0,32,0,0,0
COc1ccccc1N1CCN(C(=O)CSc2ncccc2-c2nc3ccccc3[nH]2)CC1,0,0,0,0,0,0,-
COc1ccc(-c2cc(C(=O)Nc3cc(OC)cc(C(=O)Nc4cccc(C(F)(F)F)c4)c3)[nH]n2)cc1,0,0,0,40!,0,0,0
O=C(Nc1cccc(S(=O)(=O)NCc2ccco2)c1)c1cc(-c2ccccc2)nc2ccccc12,0,0,0,35,0,0,0
C=CC#CC[N+]1(CC#Cc2ccccc2)CCOCC1,0,139.2,166.3,43.9,-,-,0
O=C1NC[C@H](Cc2ccccc2)N(C[C@H]2CCCN2C[C@H](Cc2ccc(O)cc2)N2C[C@H](Cc3ccc(O)cc3)N(CC3CCCCCC3)C(=O)C2=O)C1=O,0,0,0,33,-,-,0
CCC[C@H]1CC(=O)C=C(c2ccc(OC)cc2)ON1C(=O)OC(C)(C)C,0,0,0,0,-,-,-
O=c1[nH]c(NNC(=S)NCc2ccccc2)nc2c1C1(CCCCC1)Cc1ccccc1-2,0,0,0,37,0,0,53
CN(C)S(=O)(=O)c1cc(NC(=O)CN2CCc3ccccc32)ccc1Cl,0,0,0,39,0,0,0
SMILES,HNF4A DNA FP,Rpn11 block,CSN inh,NadD inh,TPT1 inh,PP1 inh,NadD conf
COc1cc(/C=C2\SC(=O)N(CC(=O)Nc3cccc(C)c3)C2=O)cc([N+](=O)[O-])c1O,0,0,0,40.8,-,-,0
COc1ccc(S(=O)(=O)N2CCCC(C(=O)N3CCN(Cc4ccccc4)CC3)C2)cc1Cl (centres undefined),0,0,0,0,-,-,-
Cc1ccc(-c2cc(-c3ccc(F)cc3)c(C#N)c(N)n2)o1,0,0,0,65,0,0,0
O=C1C(Cc2ccccc2)Nc2ncnc(N3CCN(c4ccccc4)CC3)c2N1Cc1ccc(Br)cc1 (centres undefined),0,0,0,41.7,-,-,0
CN1CCN(CCNC(=O)c2ccc3nc(-c4ccc(F)cc4)c(-c4ccc(F)cc4)nc3c2)CC1,0,0,0,0,0,0,-
O=[N+]([O-])c1ccc(/C=N/n2c(CO)nc3ccccc32)s1,0,0,0,0,0,0,-
Cc1cccc(N2CC(C(=O)Nc3nnc(SCCC4OCCO4)s3)CC2=O)c1 (centres undefined),0,0,0,41,0,0,0
O=C(COC(=O)c1ccc(S(=O)(=O)N2CCCCC2)cc1)NC1CCCCC1,0,0,0,0,-,-,-
CCOC(=O)C1=C(C)N=c2s/c(=C\c3cccc(OCC(=O)O)c3)c(=O)n2C1c1ccccc1 (centres undefined),0,0,0,0,-,-,-
C/C(=N\NC(=O)c1ccccc1O)C1C(=O)c2ccccc2C1=O,0,0,0,0,0,0,-
Cc1cccc(C(=O)Nc2nnc(SCC(=O)Nc3ccc4c(c3)oc3ccccc34)s2)c1,0,0,0,0,0,0,-
CCC[C@H](CN[C@@H](CNC)[C@H](C)CC)NCCc1cc(C(F)(F)F)cc(C(F)(F)F)c1,0,0,0,0,0,0,-
Cc1ccc(C(C)NC(=O)C2CCCC2)c(C)c1 (centres undefined),0,0,0,0,0,0,-
